{"data": "Measurements pooled from the literature", "organism": "Pichia kudriavzevii", "note": "Protocols differ between the studies behind these lines."}
{"Structure (SMILES)": "CC(C)C1=CC2=CC(=O)[C@H]3C(C)(C)CCC[C@]3(C)C2=C(O)C1=O", "observed": "microbial growth", "strain": "ATCC6258", "endpoint": "IC50", "result": "12 µg/mL"}
{"Structure (SMILES)": "CCCCCCCCCCCCCN1CCNCC1", "observed": "microbial growth", "technique": "broth dilution", "strain": "ATCC6258", "time": "48 h", "endpoint": "MIC", "result": "0.975 µg/mL"}
{"Structure (SMILES)": "C[C@@H]1[C@H](O)[C@@H](C)/C=C/C=C/C=C/C=C/C=C/C=C/C=C/[C@H](O[C@@H]2O[C@H](C)[C@@H](O)[C@H](N)[C@@H]2O)C[C@@H]2O[C@](O)(C[C@@H](O)C[C@@H](O)[C@H](O)CC[C@@H](O)C[C@@H](O)CC(=O)O[C@H]1C)C[C@H](O)[C@H]2C(=O)O", "observed": "microbial growth", "strain": "ATCC6258", "endpoint": "IC50", "result": "560 nM"}
{"Structure (SMILES)": "CN1CCNCC1", "observed": "microbial growth", "technique": "broth dilution", "strain": "ATCC6258", "time": "48 h", "endpoint": "MIC", "result": "> 31.3 µg/mL"}
{"Structure (SMILES)": "CCCCCCCOc1c(OC)cc(NC(C)CCCN)c2nc(C(C)(C)C)ccc12 (stereo not drawn)", "observed": "microbial killing", "strain": "ATCC6258", "endpoint": "MFC", "result": "5 µg/mL"}
{"Structure (SMILES)": "C[C@@H]1[C@H](O)[C@@H](C)/C=C/C=C/C=C/C=C/C=C/C=C/C=C/[C@H](O[C@@H]2O[C@H](C)[C@@H](O)[C@H](N)[C@@H]2O)C[C@@H]2O[C@](O)(C[C@@H](O)C[C@@H](O)[C@H](O)CC[C@@H](O)C[C@@H](O)CC(=O)O[C@H]1C)C[C@H](O)[C@H]2C(=O)O", "observed": "microbial killing", "strain": "ATCC6258", "endpoint": "MFC", "result": "1.25 µg/mL"}
{"Structure (SMILES)": "CCCCCCCCCCCCCCN1CCOCC1", "observed": "microbial growth", "technique": "broth dilution", "strain": "ATCC6258", "time": "48 h", "endpoint": "MIC", "result": "> 31.3 µg/mL"}
{"Structure (SMILES)": "CCCCCCCOc1c(OC)cc(NC(C)CCCNC(=O)C(N)C(C)CC)c2nc(C(C)(C)C)ccc12 (stereo not drawn)", "observed": "microbial growth", "strain": "ATCC6258", "endpoint": "IC50", "result": "4.38 µg/mL"}
{"Structure (SMILES)": "CCCCCN1CCNCC1", "observed": "microbial growth", "technique": "broth dilution", "strain": "ATCC6258", "time": "48 h", "endpoint": "MIC", "result": "> 31.3 µg/mL"}
{"Structure (SMILES)": "C[C@@H]1[C@H](O)[C@@H](C)/C=C/C=C/C=C/C=C/C=C/C=C/C=C/[C@H](O[C@@H]2O[C@H](C)[C@@H](O)[C@H](N)[C@@H]2O)C[C@@H]2O[C@](O)(C[C@@H](O)C[C@@H](O)[C@H](O)CC[C@@H](O)C[C@@H](O)CC(=O)O[C@H]1C)C[C@H](O)[C@H]2C(=O)O", "observed": "microbial growth", "technique": "broth dilution", "strain": "ATCC6258", "endpoint": "IC50", "result": "0.65 µg/mL"}
{"Structure (SMILES)": "CCCCCCCCCCCN1CCNCC1", "observed": "microbial growth", "technique": "broth dilution", "strain": "ATCC6258", "time": "48 h", "endpoint": "MIC", "result": "7.8 µg/mL"}
{"Structure (SMILES)": "CC(=O)N1CCN(c2ccc(OCC3COC(Cn4ccnc4)(c4ccc(Cl)cc4Cl)O3)cc2)CC1 (stereo not drawn)", "observed": "microbial growth", "endpoint": "MIC90", "result": "1 µg/mL"}
{"Structure (SMILES)": "CCCCCOc1c(OC)cc(NC(C)CCCNC(=O)C(N)Cc2ccccc2)c2nc(C(C)(C)C)ccc12 (stereo not drawn)", "observed": "microbial growth", "strain": "ATCC6258", "endpoint": "IC50", "result": "7.37 µg/mL"}
{"Structure (SMILES)": "CCCCCCCCCCCN1CCN(CC(O)(Cn2cncn2)c2ccc(F)cc2F)CC1 (stereo not drawn)", "observed": "microbial growth", "technique": "broth dilution", "strain": "ATCC6258", "time": "48 h", "endpoint": "MIC", "result": "1.95 µg/mL"}
{"Structure (SMILES)": "CCCCOc1c(OC)cc(NC(C)CCCN)c2nc(C(C)(C)C)cc(C)c12 (stereo not drawn)", "observed": "microbial killing", "strain": "ATCC6258", "endpoint": "MFC", "result": "10 µg/mL"}
{"Structure (SMILES)": "C[C@@H]1[C@H](O)[C@@H](C)/C=C/C=C/C=C/C=C/C=C/C=C/C=C/[C@H](O[C@@H]2O[C@H](C)[C@@H](O)[C@H](N)[C@@H]2O)C[C@@H]2O[C@](O)(C[C@@H](O)C[C@@H](O)[C@H](O)CC[C@@H](O)C[C@@H](O)CC(=O)O[C@H]1C)C[C@H](O)[C@H]2C(=O)O", "observed": "microbial growth", "endpoint": "MIC90", "result": "0.125 µg/mL"}
{"Structure (SMILES)": "CCCCCOc1c(OC)cc(NC(C)CCCNC(=O)C(N)CC(C)C)c2nc(C(C)(C)C)ccc12 (stereo not drawn)", "observed": "microbial growth", "strain": "ATCC6258", "endpoint": "IC50", "result": "8.73 µg/mL"}
{"Structure (SMILES)": "CCCCCCCCCCCCN1CCN(CC(O)(Cn2cncn2)c2ccc(F)cc2F)CC1 (stereo not drawn)", "observed": "microbial growth", "technique": "broth dilution", "strain": "ATCC6258", "time": "48 h", "endpoint": "MIC", "result": "0.48 µg/mL"}
{"Structure (SMILES)": "CCCCCCOc1c(OC)cc(NC(C)CCCN)c2nc(C(C)(C)C)cc(C)c12 (stereo not drawn)", "observed": "microbial killing", "strain": "ATCC6258", "endpoint": "MFC", "result": "5 µg/mL"}
{"Structure (SMILES)": "C#CCCCCCCCCCCCC(O)CC(O)CO (stereo not drawn)", "observed": "microbial growth", "technique": "broth dilution", "strain": "ATCC6258", "endpoint": "IC50", "result": "> 200 µg/mL"}
{"Structure (SMILES)": "CCCCCCCOc1c(OC)cc(NC(C)CCCN)c2nc(C(C)(C)C)cc(C)c12 (stereo not drawn)", "observed": "microbial growth", "strain": "ATCC6258", "endpoint": "IC50", "result": "2.89 µg/mL"}
{"Structure (SMILES)": "C[C@@H]1[C@H](O)[C@@H](C)/C=C/C=C/C=C/C=C/C=C/C=C/C=C/[C@H](O[C@@H]2O[C@H](C)[C@@H](O)[C@H](N)[C@@H]2O)C[C@@H]2O[C@](O)(C[C@@H](O)C[C@@H](O)[C@H](O)CC[C@@H](O)C[C@@H](O)CC(=O)O[C@H]1C)C[C@H](O)[C@H]2C(=O)O", "observed": "microbial growth", "technique": "broth dilution", "strain": "ATCC6258", "time": "48 h", "endpoint": "MIC", "result": "3.9 µg/mL"}
{"Structure (SMILES)": "CCCCCCOc1c(OC)cc(NC(C)CCCNC(=O)C(N)Cc2cnc[nH]2)c2nc(C(C)(C)C)ccc12 (stereo not drawn)", "observed": "microbial killing", "strain": "ATCC6258", "endpoint": "MFC", "result": "> 20 µg/mL"}
{"Structure (SMILES)": "Nc1[nH]c(=O)ncc1F", "observed": "microbial growth", "endpoint": "MIC90", "result": "8 µg/mL"}
